Data taken from PMC2164977 (The Journal of Cell Biology, 1999).
Non-standard residues stand in square brackets, D forms with d. Residues, ends and D or L forms follow the SMILES beside them. *: point of attachment. Sta = CC(C)C[C@H](N)[C@@H](O)CC(=O)O; Isovaleryl = CC(C)CC(=O)*

Legend:
[1] = tested on: degradation activity of chloroplast extract (ATP-dependent, soluble metallopeptidase activity); assay: Degradation assay with chloroplast extract; type: biochemical; conditions: for effect on subfragment degradation in chloroplast extract: 30 min incubation, not shown
[2] = target: T1, stromal processing peptidase (SPP) (Pisum sativum, UniProt Q40983); conditions: 10 mM NEM in binding assay; data not shown
Procedure, shortened: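 Recombinant biotin-tagged SPP from E. coli extract is captured on streptavidin magnetic beads. It is incubated 5 min at 24°C in 25 mM Hepes-KOH pH 7.5 with dialyzed [35S]methionine-labeled FD transit peptide or subfragment. Beads are washed twice in buffer, then eluted once with NaCl (0–1,000 mM), and the remaining material is released by boiling. Tricine SDS-PAGE, autoradiography and PhosphorImager quantification follow.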

[3] = target: T1, stromal processing peptidase (SPP); assay: Processing and transit peptide trimming by recombinant SPP; type: biochemical; conditions: not shown
Procedure, shortened: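 Time courses use reticulocyte-translated [35S]methionine precursors with biotin-tagged recombinant SPP (IPTG-induced E. coli, 30°C) bound to streptavidin magnetic beads. Reactions run in 25 mM Hepes-KOH pH 7.5, 2 mM PMSF, at 24°C, and are stopped by boiling in loading buffer. For preFD and preHSP21, 5 mM 1,10-phenanthroline is added at 2 or 5 min. Products are resolved by tricine SDS-PAGE and autoradiography.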

[4] = tested on: nonspecific protease activity in rabbit reticulocyte lysate; assay: Nonspecific protease activity of the reticulocyte lysate; type: biochemical; conditions: 2 mM PMSF, supernatant of preHSP21 processing reaction, 1 h at 24°C
Procedure, shortened: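 To check lysate protease, [35S]methionine-labeled preHSP21 from reticulocyte lysate is processed 30 min at 24°C by bead-immobilized SPP. The supernatant holding the transit peptide subfragment is removed and incubated 1 h at 24°C, without inhibitor or with 2 mM PMSF. Remaining subfragment is read out.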

[5] = target: SPP in chloroplast extract (Pisum sativum, UniProt Q40983); assay: Conversion of transit peptide to subfragment in chloroplast extract; type: biochemical
Procedure, shortened: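 [35S]methionine-labeled FD transit peptide is made by 3 min cleavage of preFD on immobilized SPP, then frozen, cleared and dialyzed. It is incubated with chloroplast extract (1:1) in 25 mM Hepes-KOH pH 7.5 at 24°C for 30 min with 1,10-phenanthroline at 0.1–10 mM. Percent substrate remaining is quantified by tricine SDS-PAGE.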

Chain of SPP in chloroplast extract (Q40983 143-1257): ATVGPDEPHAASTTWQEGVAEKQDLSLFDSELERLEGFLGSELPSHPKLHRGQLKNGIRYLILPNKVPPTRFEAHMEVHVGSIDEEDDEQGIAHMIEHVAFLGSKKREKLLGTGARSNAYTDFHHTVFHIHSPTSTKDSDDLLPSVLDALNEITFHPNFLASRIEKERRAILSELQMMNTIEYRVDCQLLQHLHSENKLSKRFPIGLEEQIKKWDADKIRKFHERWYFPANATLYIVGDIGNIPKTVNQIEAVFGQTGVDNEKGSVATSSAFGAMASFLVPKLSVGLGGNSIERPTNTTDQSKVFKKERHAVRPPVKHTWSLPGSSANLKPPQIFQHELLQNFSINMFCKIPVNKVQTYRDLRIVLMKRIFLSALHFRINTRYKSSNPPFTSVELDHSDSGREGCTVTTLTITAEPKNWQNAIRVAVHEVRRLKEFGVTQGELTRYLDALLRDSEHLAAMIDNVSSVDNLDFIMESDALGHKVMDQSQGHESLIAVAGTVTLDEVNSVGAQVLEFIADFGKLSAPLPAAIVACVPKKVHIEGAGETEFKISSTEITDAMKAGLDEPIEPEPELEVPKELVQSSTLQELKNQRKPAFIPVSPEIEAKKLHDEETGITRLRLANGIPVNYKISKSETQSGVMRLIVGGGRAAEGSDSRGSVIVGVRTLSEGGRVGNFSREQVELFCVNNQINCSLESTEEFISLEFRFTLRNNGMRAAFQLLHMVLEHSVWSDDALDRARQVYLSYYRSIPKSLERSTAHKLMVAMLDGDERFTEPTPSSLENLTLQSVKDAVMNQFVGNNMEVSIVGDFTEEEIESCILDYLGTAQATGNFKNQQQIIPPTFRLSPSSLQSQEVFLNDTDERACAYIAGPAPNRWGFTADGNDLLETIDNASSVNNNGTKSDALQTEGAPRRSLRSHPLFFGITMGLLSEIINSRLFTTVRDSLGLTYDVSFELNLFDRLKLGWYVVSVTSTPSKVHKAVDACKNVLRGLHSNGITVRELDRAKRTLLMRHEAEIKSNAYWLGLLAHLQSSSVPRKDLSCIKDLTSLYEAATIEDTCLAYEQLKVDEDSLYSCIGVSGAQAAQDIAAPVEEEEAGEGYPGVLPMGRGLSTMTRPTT
T1 sequence (Q40983 143-1257): as above

CC(C)C[C@H](NC(=O)[C@H]1O[C@@H]1C(=O)O)C(=O)NCCCCN=C(N)N [E64]
effect on subfragment degradation in chloroplast extract ([1]; 100 μM inhibitor): None of these inhibitors significantly decreased

CC(C)CC(=O)N[C@H](C(=O)N[C@H](C(=O)N[C@@H](CC(C)C)[C@@H](O)CC(=O)N[C@@H](C)C(=O)N[C@@H](CC(C)C)[C@@H](O)CC(=O)O)C(C)C)C(C)C [pepstatin] (Isovaleryl-VV[Sta]A[Sta]-OH)
effect on subfragment degradation in chloroplast extract ([1]; 100 μM inhibitor): None of these inhibitors significantly decreased

CCN1C(=O)C=CC1=O [NEM, N-ethylmaleimide]
effect on interaction between SPP and FD transit peptide [2]: disrupted the interaction | effect on subfragment degradation in chloroplast extract ([1]; 10 mM inhibitor): None of these inhibitors significantly decreased | effect on SPP cleavage of precursors [3]: inhibited

O=S(=O)(F)Cc1ccccc1 [PMSF]
effect on subfragment degradation in chloroplast extract ([1]; 10 mM inhibitor): None of these inhibitors significantly decreased | HSP21 transit peptide subfragment remaining [4]: ~90%

c1cnc2c(c1)ccc1cccnc12 [1,10-phenanthroline]
FD transit peptide subfragment remaining after 30 min in chloroplast extract ([1]; 1 mM 1,10-phenanthroline, 24°C): 86% | effect on degradation of the subfragment in chloroplast extract ([1]; 5 mM 1,10-phenanthroline, 30 min): inhibited | degradation of FD transit peptide subfragment in chloroplast extract ([1]; 10 mM 1,10-phenanthroline, 30 min, 24°C): no degradation | FD transit peptide left after 30 min in chloroplast extract ([5]; 1 mM 1,10-phenanthroline, 24°C): 16% | FD transit peptide remaining after 30 min in chloroplast extract ([5]; 10 mM 1,10-phenanthroline, 24°C): 80% | sensitivity of SPP relative to the degradation activity ([5]; SPP less sensitive than degradation activity): about tenfold
